# Test results taken from ChEMBL document CHEMBL1127799, “Derivatives of a novel cyclopeptolide. 1. Synthesis, antifungal activity, and structure-activity relationships” (1994).
# Columns and labels:
# Format in all cases: functional
# Candida albicans [1] = test: Tested for minimum inhibitory concentration against Candida albicans 124 (Candida albicans) at pH of 6.5.
# Procedure, shortened: (§1)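 Broth microdilution in malt extract broth, initial pH 4.5 or 6.5, with 1×10^3 CFU per 0.2 mL well of thawed stored cultures. Compound stocks were made in 5% DMSO/0.2% Tween 80 and diluted to final 0.05–100 μg/mL. Plates were incubated 48 h at 30 °C and read macroscopically. MIC was the lowest concentration with no detectable growth. Vehicle-only wells served as controls.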
# Pichia kudriavzevii [2] = test: Tested for minimum inhibitory concentration against Candida krusei 132 (C.k) at pH of 4.5.; procedure, shortened: as §1
# [3] = tested on: Meyerozyma guilliermondii; test: Tested for minimum inhibitory concentration against Candida guilliermondii 80 (C.g) at pH of 6.5.; procedure, shortened: as §1
# Candida tropicalis [4] = test: Tested for minimum inhibitory concentration against Candida tropicalis 43 (C.t) at pH of 4.5.; procedure, shortened: as §1
# [5] = tested on: Meyerozyma guilliermondii; test: Tested for minimum inhibitory concentration against Candida guilliermondii 80 (C.g) at pH of 4.5.; procedure, shortened: as §1
# Candida tropicalis [6] = test: Tested for minimum inhibitory concentration against Candida tropicalis 43 (C.t) at pH of 6.5.; procedure, shortened: as §1
# Pichia kudriavzevii [7] = test: Tested for minimum inhibitory concentration against Candida krusei 132 (C.k) at pH of 6.5.; procedure, shortened: as §1
# Candida albicans [8] = test: Tested for minimum inhibitory concentration against Candida albicans 124 (Candida albicans) at pH of 4.5.; procedure, shortened: as §1
MIC (Candida albicans [1]) [µg/mL],MIC (Pichia kudriavzevii [2]) [µg/mL],MIC [3] [µg/mL],MIC (Candida tropicalis [4]) [µg/mL],MIC [5] [µg/mL],MIC (Candida tropicalis [6]) [µg/mL],MIC (Pichia kudriavzevii [7]) [µg/mL],MIC (Candida albicans [8]) [µg/mL],Compound
> 100,> 100,> 100,> 100,> 100,> 100,> 100,> 100,CC[C@@H](C)[C@H]1C(=O)NCC(=O)N(C)[C@@H](C(C)C)C(=O)N[C@@H](Cc2ccc(OC)cc2)C(=O)O[C@H](C)C(=O)N2CCCC[C@H]2C(=O)N(C)[C@@H](C(C)C)C(=O)N[C@@H](C(C)C)C(=O)N(C)[C@@H](CCCl)C(=O)N(C)[C@@H]([C@@H](C)CC)C(=O)N1C
50,> 100,> 100,100,> 100,> 100,> 100,12.5,CC[C@@H](C)[C@H]1C(=O)NCC(=O)N(C)[C@@H](C(C)C)C(=O)N[C@@H](Cc2ccc(OC)cc2)C(=O)O[C@H](C)C(=O)N2CCCC[C@H]2C(=O)N(C)[C@@H](C(C)C)C(=O)N[C@@H](C(C)C)C(=O)N(C)[C@@H](CCOC(C)=O)C(=O)N(C)[C@@H]([C@@H](C)CC)C(=O)N1C
> 100,> 100,> 100,100,50,> 100,> 100,12.5,CC[C@H](C)[C@H]1C(=O)NCC(=O)N(C)[C@@H](C(C)C)C(=O)N[C@@H](Cc2ccc(OC)cc2)C(=O)N[C@@H](C)C(=O)N[C@H](C)C(=O)N2CCCC[C@H]2C(=O)N(C)[C@@H](C(C)C)C(=O)N[C@@H](C(C)C)C(=O)N(C)[C@@H](CC(=O)O)C(=O)N(C)[C@@H]([C@@H](C)CC)C(=O)N1C
6.25,100,100,100,100,100,> 100,3.13,C=CCOc1ccc(C[C@@H]2NC(=O)[C@H](C(C)C)N(C)C(=O)CNC(=O)[C@H]([C@H](C)CC)N(C)C(=O)[C@H]([C@@H](C)CC)N(C)C(=O)[C@H](CC(=O)O)N(C)C(=O)[C@H](C(C)C)NC(=O)[C@H](C(C)C)N(C)C(=O)[C@@H]3CCCCN3C(=O)[C@@H](C)OC2=O)cc1
> 100,> 100,> 100,> 100,> 100,> 100,> 100,> 100,CC[C@@H](C)[C@H]1C(=O)NCC(=O)N(C)[C@@H](C(C)C)C(=O)N[C@@H](Cc2ccc(OCc3ccc(Br)cc3)cc2)C(=O)O[C@H](C)C(=O)N2CCCC[C@H]2C(=O)N(C)[C@@H](C(C)C)C(=O)N[C@@H](C(C)C)C(=O)N(C)[C@@H](CC(=O)O)C(=O)N(C)[C@@H]([C@@H](C)CC)C(=O)N1C
